From ChEMBL document CHEMBL1135602 (J Med Chem, 2002)

What was measured:
[1] = tested on: Bifunctional dihydrofolate reductase-thymidylate synthase (Plasmodium falciparum K1), P13922 [UNDEFINED MUTATION]; assay: Ratio of Inhibition of the C59R+S108N mutant of dihydrofolate reductase (DHFR) to inhibition of wild type dihydrofolate reductase.
[2] = molecular target: Bifunctional dihydrofolate reductase-thymidylate synthase (Plasmodium falciparum K1, UniProt P13922, S108N); assay: Inhibition of the S108N mutant of dihydrofolate reductase (DHFR)
Procedure, shortened: (§1)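 Assay at 25 °C: 50 mM TES pH 7.0, 75 mM β-mercaptoethanol, 1 mg/mL BSA, 100 µM H2folate and 100 µM NADPH. NADPH oxidation followed at 340 nm. Ki derived from IC50 as Ki(1+[S]/Km), assuming competitive inhibition.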

[3] = tested on: Plasmodium falciparum; assay: In vitro antiplasmodial activity (IC50) against Plasmodium falciparum wtTM4/8.2; assay type: functional, organism-based
[4] = molecular target: Bifunctional dihydrofolate reductase-thymidylate synthase (Plasmodium falciparum K1) (UniProt P13922); assay: Inhibition of mutant S108N dihydrofolate reductase (DHFR) relative to Pyr
[5] = molecular target: Bifunctional dihydrofolate reductase-thymidylate synthase (Plasmodium falciparum K1) (UniProt P13922); assay: Inhibition of mutant C59R+S108N dihydrofolate reductase (DHFR) relative to Pyr
[6] = tested on: Plasmodium falciparum; assay: IC50 ratio against Plasmodium falciparum K1CB1/TM4; assay type: functional
[7] = molecular target: Bifunctional dihydrofolate reductase-thymidylate synthase (Plasmodium falciparum K1, UniProt P13922); assay: Inhibition of the C59R+S108N mutant of dihydrofolate reductase (DHFR); procedure, shortened: as §1
[8] = tested on: Bifunctional dihydrofolate reductase-thymidylate synthase (Plasmodium falciparum K1), P13922 [UNDEFINED MUTATION]; assay: Ratio of Inhibition of the S108N mutant of dihydrofolate reductase (DHFR) to inhibition of wild type dihydrofolate reductase.
[9] = molecular target: Bifunctional dihydrofolate reductase-thymidylate synthase (Plasmodium falciparum K1) (UniProt P13922); assay: Inhibition of Plasmodium falciparum wild-type dihydrofolate reductase (DHFR) relative to Pyrimethamine.
[10] = molecular target: Bifunctional dihydrofolate reductase-thymidylate synthase (Plasmodium falciparum K1) (UniProt P13922); assay: Inhibition of the wild-type dihydrofolate reductase (DHFR) relative to Pyr.
Procedure, shortened: (§2)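 Assayed at 25 °C in 50 mM TES pH 7.0, 75 mM β-mercaptoethanol, 1 mg/mL BSA, with 100 µM H2folate and 100 µM NADPH. A340 was followed. Ki was derived from IC50 = Ki(1+[S]/Km), assuming competitive inhibition.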

[11] = molecular target: Bifunctional dihydrofolate reductase-thymidylate synthase (Plasmodium falciparum K1) (UniProt P13922); assay: Inhibition of the S108N mutant of dihydrofolate reductase (DHFR) relative to Pyr.; procedure, shortened: as §2
[12] = tested on: Plasmodium falciparum; assay: Relative antiplasmodial activity (IC50) compared to Pyr against Plasmodium falciparum K1CB1 DHFR double-mutant (C59R/S108N); assay type: functional
[13] = molecular target: Bifunctional dihydrofolate reductase-thymidylate synthase (Plasmodium falciparum K1) (UniProt P13922); assay: Inhibition of the C59R+S108N mutant of dihydrofolate reductase (DHFR) relative to Pyr.; procedure, shortened: as §2
[14] = tested on: Plasmodium falciparum; assay: In vitro relative antiplasmodial activity (IC50) compared to Pyr against Plasmodium falciparum TM4/8.2 wild-type; assay type: functional
[15] = tested on: Vero; assay: Cytotoxicity by the selective inhibition against African green monkey kidney […] (vero cells).; assay type: functional, cell-based; conditions: Chlorocebus sabaeus
[16] = tested on: KB; assay: Cytotoxicity against human epidermoid carcinoma KB cell.; assay type: functional, cell-based
[17] = tested on: BC; assay: Cytotoxicity against human breast cancer cells.; assay type: functional, cell-based
[18] = Safety ratio is cytotoxicity to KB cells/IC50 K1.; assay type: toxicity, cell-based; conditions: human, KB cells (epidermoid carcinoma); read-out: Safety ratio
Procedure, shortened: (§3)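 Ratio of the cytotoxicity IC50 (vero, KB or BC cells, Skehan protocol) to the antiplasmodial IC50 against K1CB1 (C59R+S108N DHFR). […] Label was added at 24 h and cultures ran a further 18-24 h. Final DMSO was 0.1%.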

[19] = Safety ratio is cytotoxicity to KB cells/IC50 TM4.; assay type: toxicity, cell-based; conditions: human, KB cells (epidermoid carcinoma); read-out: Safety ratio
Procedure, shortened: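 Ratio of the cytotoxicity IC50 (KB or BC cells, Skehan protocol) to the antiplasmodial IC50 against TM4/8.2 (wild-type DHFR). […] Label was added after 24 h and cultures ran a further 18-24 h.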

[20] = tested on: Plasmodium falciparum; assay: Safety ratio as cytotoxicity in vero cells relative to IC50 TM4; assay type: functional
[21] = Safety ratio is cytotoxicity to vero cells/IC50 K1.; assay type: toxicity, cell-based; conditions: monkey, read-out: Safety ratio; procedure, shortened: as §3

Chain of Bifunctional dihydrofolate reductase-thymidylate synthase (Plasmodium falciparum K1, UniProt P13922) (P13922 whole entry): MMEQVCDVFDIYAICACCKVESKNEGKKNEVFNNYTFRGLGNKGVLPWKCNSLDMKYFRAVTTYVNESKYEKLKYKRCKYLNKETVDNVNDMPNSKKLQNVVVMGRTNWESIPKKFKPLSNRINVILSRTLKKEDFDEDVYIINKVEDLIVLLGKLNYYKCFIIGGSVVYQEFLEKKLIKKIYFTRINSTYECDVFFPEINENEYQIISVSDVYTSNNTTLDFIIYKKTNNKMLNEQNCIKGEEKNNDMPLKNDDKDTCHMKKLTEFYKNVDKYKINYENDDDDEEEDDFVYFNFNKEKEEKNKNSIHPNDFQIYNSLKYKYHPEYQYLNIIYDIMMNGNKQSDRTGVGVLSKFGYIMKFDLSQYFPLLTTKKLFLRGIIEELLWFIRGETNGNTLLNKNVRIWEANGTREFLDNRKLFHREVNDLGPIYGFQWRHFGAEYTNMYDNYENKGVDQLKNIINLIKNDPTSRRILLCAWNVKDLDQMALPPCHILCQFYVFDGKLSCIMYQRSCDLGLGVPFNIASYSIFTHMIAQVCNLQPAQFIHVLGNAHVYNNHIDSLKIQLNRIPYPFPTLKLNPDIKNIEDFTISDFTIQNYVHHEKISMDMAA
Chain of Bifunctional dihydrofolate reductase-thymidylate synthase (Plasmodium falciparum K1, UniProt P13922, S108N) (P13922 whole entry, looked up, stated change not applied): as the sequence (P13922 whole entry) above
Chain of Bifunctional dihydrofolate reductase-thymidylate synthase (Plasmodium falciparum K1) (P13922 whole entry, looked up): as the sequence (P13922 whole entry) above
Chain of Bifunctional dihydrofolate reductase-thymidylate synthase (Plasmodium falciparum K1), P13922 [UNDEFINED MUTATION] (P13922 whole entry, looked up, stated change not applied): as the sequence (P13922 whole entry) above

| Structure (SMILES) | Ratio [1] | Ki [2] [nM] | IC50 [3] [nM] | Relative activity [4] | Relative activity [5] | Ratio [6] | Ki [7] [nM] | Ratio [8] | Relative activity [9] | further results |
| --- | --- | --- | --- | --- | --- | --- | --- | --- | --- | --- |
| Cc1nc(N)nc(N)c1-c1ccccc1 | 3.4 | 25.6 | 7400 | 0.9 | 0.7 | 4.2 | 36.7 | 2.3 | 18.2 | – |
| CCc1nc(N)nc(N)c1-c1ccc(OC)cc1 | 95.6 | 39 | 300 | – | – | >84 | 86 | 43.3 | – | Relative activity [10]: 1.5; Relative activity [11]: 1.4; Relative activity [12]: >0.8; Relative activity [13]: 1.6; Relative activity [14]: 3.8 |
| Nc1nc(N)c(-c2cccc(Cl)c2)c(CCCc2ccccc2)n1 | 3.5 | 3 | 700 | – | – | 4.3 | 4.2 | 2.5 | 2 | – |
| Nc1ncc(-c2ccc(Cl)cc2)c(N)n1 | 232 | 369 | 2300 | 12.9 | 10.3 | 11.4 | 556 | 154 | 4 | – |
| CCc1nc(N)nc(N)c1-c1ccc2c(c1)OCO2 | 31.5 | 17.2 | 400 | 0.6 | 0.6 | 53.8 | 34.6 | 15.6 | 1.8 | – |
| COC(=O)CCCc1nc(N)nc(N)c1-c1ccc(Cl)cc1 | 91.3 | 16.9 | 40 | 0.6 | 0.5 | 557.5 | 27.4 | 56.3 | 0.5 | – |
| COc1cc(Cc2cnc(N)nc2N)cc(OC)c1OCc1ccccc1 | – | 61.9 | 4200 | – | – | 7.1 | 71.9 | – | – | – |
| COc1cc(Cc2cnc(N)nc2N)cc(OC)c1OC [TRIMETHOPRIM] | – | – | – | – | – | – | – | – | – | IC50 [15]: > 50000 nM; IC50 [16]: > 250000 nM; IC50 [17]: > 250000 nM |
| COC(=O)CCCc1nc(N)nc(N)c1-c1ccccc1 | 9.2 | 1.8 | 400 | 0.06 | 0.1 | 78.3 | 5.5 | 0.06 | 1 | – |
| CCOc1c(Br)cc(-c2c(N)nc(N)nc2CC)cc1Br | 76.3 | 415 | 3700 | 14.5 | 9.9 | 4.7 | 535 | 59.3 | 11.7 | – |
| CCc1nc(N)nc(N)c1-c1ccc(Cl)cc1Cl | 90.6 | 1170 | 11300 | 41 | 21.2 | 2 | 1140 | 93.1 | 21 | – |
| CCOc1cc(Cc2cnc(N)nc2N)ccc1OCc1ccccc1 | – | – | 500 | – | – | – | – | – | – | IC50 [15]: > 250000 nM; IC50 [16]: 47000 nM; IC50 [17]: 100000 nM |
| Nc1ncc(-c2ccccc2)c(N)n1 | 1.8 | 81 | 20900 | 2.8 | 1.4 | 0.9 | 76.2 | 1.9 | 69.8 | – |
| COC(=O)CCCc1nc(N)nc(N)c1-c1cccc(Cl)c1 | 5.6 | 1.7 | 800 | – | – | 45.4 | 2.8 | 3.4 | 0.8 | – |
| CCc1nc(N)nc(N)c1-c1ccc(OCc2ccc(Cl)cc2Cl)c(OC)c1 | – | – | 3700 | – | – | – | – | – | – | – |
| Cc1nc(N)nc(N)c1-c1ccc(Cl)cc1 | 71 | 104 | 500 | 3.6 | 2.6 | 120.2 | 142 | 51.8 | 3.3 | – |
| Cc1nc(N)nc(N)c1-c1cccc(Cl)c1 | 1.6 | 3.2 | 2400 | – | – | 2 | 3.1 | 1.7 | 3.2 | – |
| Nc1nc(N)c(-c2ccc(Cl)cc2)c(CCCc2ccccc2)n1 | 33.3 | 13.9 | 50 | 0.5 | 0.4 | 212 | 23.3 | 19.9 | 1.2 | – |
| CCc1nc(N)nc(N)c1-c1ccc(Cl)c(Cl)c1 [ETOPRINE] | 12.6 | 9 | 60 | 0.3 | 0.2 | 290 | 12.6 | 9 | 1.7 | – |
| Nc1ncc(-c2cccc(Cl)c2)c(N)n1 | 5 | 26.3 | 6000 | – | – | 1.5 | 31.6 | 4.2 | 10.5 | – |
| CCc1nc(N)nc(N)c1-c1ccc(Cl)cc1 [PYRIMETHAMINE] | – | – | 80 | – | – | – | – | – | – | IC50 [16]: 109000 nM; IC50 [17]: > 250000 nM |
| CCCCOc1cc(Cc2cnc(N)nc2N)ccc1OCc1cc(OC)c(OC)c(OC)c1 | – | – | 440 | – | – | – | – | – | – | IC50 [15]: > 50000 nM; IC50 [16]: > 50000 nM |
| CCc1nc(N)nc(N)c1-c1cccc(Cl)c1 | – | 1.6 | 400 | […] | […] | […] | […] | – | […] | IC50 [15]: 7000 nM; selectivity ratio [18]: […]; IC50 [16]: 46000 nM; IC50 [17]: 25000 nM; selectivity ratio [19]: […]; Safety ratio [20]: […]; selectivity ratio [21]: […] |
| COc1cc(COc2ccc(Cc3cnc(N)nc3N)cc2)cc(OC)c1OC | – | – | 700 | – | – | – | – | – | – | IC50 [15]: > 250000 nM; IC50 [16]: > 250000 nM; IC50 [17]: > 250000 nM |
